Measurements as given in ChEMBL document CHEMBL4811308, “Design, synthesis and broad spectrum antibreast cancer activity of diarylindoles via induction of apoptosis in aggressive breast cancer cells” (Bioorg Med Chem, 2021).
Active and inactive are the calls of the source. No cut-off for these calls is given here.

Experiments:
MDA-MB-231 [1] = assay: Induction of apoptosis in human MDA-MB-231 cells assessed as early apoptotic cells at 4 uM incubated for 24 hrs by annexin-V-FITC and PI staining based flow cytometry analysis (reference value: 0.28 to 4.68 %); assay type: functional
In short: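 MDA-MB-231 cells (1 × 10^6) grown 24 h in six-well plates, then treated for 24 h. Cells trypsinized, PBS-washed and stained with Annexin V-FITC/PI in binding buffer for 10 min in the dark at room temperature. Early/late apoptotic fractions quantified by flow cytometry.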

MDA-MB-231 [2] = assay: Induction of cell cycle arrest in human MDA-MB-231 cells assessed as accumulation at S phase at 4 uM incubated for 24 hrs by PI staining based flow cytometry analysis (reference value: 40.37 to 57.89 %); assay type: functional
MDA-MB-231 [3] = assay: Induction of mitochondrial membrane depolarization in human MDA-MB-231 cells at 2 to 6 uM incubated for 24 hrs by JC-1 staining based flow cytometry analysis; assay type: functional, cell-based; settings: dose 2-6 µM
In short: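 Mitochondrial potential measured in MDA-MB-231 cells (1 × 10^6) seeded in six-well plates for 24 h and treated 24 h. Trypsinized cells PBS-washed and stained with 5 µg/ml JC-1 for 30 min in dark at room temperature. Resuspended in PBS and read by flow cytometry as red aggregate versus monomer fluorescence.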

4T1 = assay: Antitumor activity against mouse 4T1 cells […] in BALB/c mouse assessed as reduction in tumor growth at 10 to 20 mg/kg, po administered for 21 days and measured on day 21 relative to control; assay type: functional, organism-based; settings: dose 10-20 mg/kg, time 21.0 day
In short: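 Orthotopic syngeneic model: 4T1 cells (7 × 10^5) injected into the mammary fat pad of six-week-old female Balb/c mice; randomized once tumors were measurable (1 week). Compounds in ethanol diluted in PBS, 10 or 20 mg/kg oral gavage daily for 21 days; vehicle controls. Tumor size measured twice weekly; volume = (LW²) × 0.5.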

[4] = molecular target: Estrogen receptor beta (Homo sapiens) (UniProt Q92731); assay: Transactivation of ERbeta (unknown origin) transfected in human MDA-MB-231 cells at 1 uM by dual luciferase receptor assay; assay type: cell-based
In short: (§1)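 MDA-MB-231 cells grown to 80-90% confluency, transfected with 500 ng of ERα (pSG5 mERα) or ERβ (pSG5-hERβ) expression vector plus pRL-SV40 Renilla for normalization, then reseeded. Cells incubated with E2 (100 nM), compound at 1 µM, or tamoxifen at 1 µM. Dual luciferase readout reported as percent normalized RLU, triplicate experiments with three replicates each.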

PC-3 = assay: Cytotoxicity against human PC-3 cells assessed as reduction in cell viability incubated for 24 hrs by MTT assay; assay type: functional, cell-based; settings: PC-3, 24 h
In short: (§2)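 MTT viability: cells seeded at 1 × 10^4/well, grown 24 h, then exposed to a concentration range of compound for 24 h. MTT (5 mg/mL stock) added for 3 h, formazan dissolved in DMSO, absorbance read at 540 nm.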

[5] = Acute toxicity in Swiss albino mouse assessed as protein level at 50 mg/kg, po administered once and observed for 7 days (reference value: 2.01 +/- 0.11 mg/ml); assay type: organism-based; settings: in vivo, 168 h, time 7 day
MDA-MB-231 [6] = assay: Cytotoxicity against human MDA-MB-231 cells assessed as reduction in cell viability incubated for 24 hrs by MTT assay; assay type: functional, cell-based; settings: MDA-MB-231, 24 h; in short: as §2
MDA-MB-231 [7] = assay: Induction of apoptosis in human MDA-MB-231 cells incubated for 24 hrs by annexin-V-FITC and PI staining based flow cytometry analysis; assay type: functional, cell-based; settings: dose 2-6 µM
MDA-MB-231 [8] = assay: Induction of apoptosis in human MDA-MB-231 cells assessed as viable cells at 4 uM incubated for 24 hrs by annexin-V-FITC and PI staining based flow cytometry analysis (reference value: 95.27 to 97.16 %); assay type: functional; settings: read-out: Activity
[9] = Acute toxicity in Swiss albino mouse assessed as relative heart weight at 5 to 300 mg/kg, po administered once and observed for 7 days; assay type: organism-based; settings: in vivo, 168 h, dose 5-300 mg/kg, time 7 day
In short: (§3)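 Acute oral toxicity per OECD guideline 423; mice 20–25 g, 3 male + 3 female per group, acclimatized 7 days at 22 ± 5 °C, 12 h light/dark. Compound dissolved in minimal DMSO, diluted in 0.7% CMC, single oral dose of 5, 50 or 300 mg/kg; controls given vehicle only. Clinical signs checked hourly on dosing day, then daily. Samples and body weights taken on day 7.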

MDA-MB-231 [10] = assay: Induction in caspase-mediated apoptosis in human MDA-MB-231 cells assessed as decrease in cell viability at 2 uM incubated for 24 hrs in presence of Z-VAD-FMK by MTT assay; assay type: functional, cell-based
In short: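 MDA-MB-231 cells pretreated 2 h with 50 µM Z-VAD-FMK, then exposed to 2 µM compound for 24 h. Viability by MTT (3 h), formazan in DMSO, absorbance at 540 nm. Three independent experiments, mean ± S.E.M.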

[11] = Acute toxicity in Swiss albino mouse assessed as SGPT level at 5 mg/kg, po administered once and observed for 7 days (reference value: 12.65 +/- 2.98 U/L); assay type: organism-based; settings: in vivo, 168 h, time 7 day
[12] = Acute toxicity in Swiss albino mouse assessed as absolute spleen weight at 5 to 300 mg/kg, po administered once and observed for 7 days; assay type: organism-based; settings: in vivo, 168 h, dose 5-300 mg/kg, time 7 day; in short: as §3
[13] = Toxicity in BALB/c mouse xenografted with mouse 4T1 cells assessed as survival rate at 10 to 20 mg/kg, po administered for 21 days and measured on day 21; assay type: organism-based; settings: in vivo, 504 h, dose 10-20 mg/kg, time 21 day
In short: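 Orthotopic syngeneic model: 4T1 cells (7 × 10^5) injected into mammary fat pad of six-week-old female Balb/c mice. Once tumours were measurable at one week, mice were randomized into ten groups. Compound was dissolved in ethanol, diluted in PBS, and given by oral gavage at 10 or 20 mg/kg daily for 21 days; vehicle controls. Body weight and tumour size were measured twice weekly.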

[14] = molecular target: T1, Estrogen receptor (Homo sapiens) (UniProt P03372); assay: Transactivation of ERalpha (unknown origin) transfected in human MDA-MB-231 cells at 1 uM by dual luciferase receptor assay; assay type: cell-based; in short: as §1
T1 sequence (whole entry): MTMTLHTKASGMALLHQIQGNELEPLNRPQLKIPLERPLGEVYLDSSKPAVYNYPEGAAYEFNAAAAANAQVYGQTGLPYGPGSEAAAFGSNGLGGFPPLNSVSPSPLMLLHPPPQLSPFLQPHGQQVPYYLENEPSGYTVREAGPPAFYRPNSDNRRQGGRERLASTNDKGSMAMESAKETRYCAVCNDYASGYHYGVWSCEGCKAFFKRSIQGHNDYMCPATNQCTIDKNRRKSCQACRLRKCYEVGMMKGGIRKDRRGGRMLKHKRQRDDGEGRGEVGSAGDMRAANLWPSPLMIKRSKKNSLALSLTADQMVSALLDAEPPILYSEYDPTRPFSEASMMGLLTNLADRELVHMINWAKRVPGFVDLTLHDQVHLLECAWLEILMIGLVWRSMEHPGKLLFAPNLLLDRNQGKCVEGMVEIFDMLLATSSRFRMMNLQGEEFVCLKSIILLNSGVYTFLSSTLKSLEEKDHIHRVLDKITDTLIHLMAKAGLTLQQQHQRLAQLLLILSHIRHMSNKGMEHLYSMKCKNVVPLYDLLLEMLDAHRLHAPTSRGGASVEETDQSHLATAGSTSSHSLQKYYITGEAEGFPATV

Estrogen receptor beta (Homo sapiens), sequence (Q92731 whole entry): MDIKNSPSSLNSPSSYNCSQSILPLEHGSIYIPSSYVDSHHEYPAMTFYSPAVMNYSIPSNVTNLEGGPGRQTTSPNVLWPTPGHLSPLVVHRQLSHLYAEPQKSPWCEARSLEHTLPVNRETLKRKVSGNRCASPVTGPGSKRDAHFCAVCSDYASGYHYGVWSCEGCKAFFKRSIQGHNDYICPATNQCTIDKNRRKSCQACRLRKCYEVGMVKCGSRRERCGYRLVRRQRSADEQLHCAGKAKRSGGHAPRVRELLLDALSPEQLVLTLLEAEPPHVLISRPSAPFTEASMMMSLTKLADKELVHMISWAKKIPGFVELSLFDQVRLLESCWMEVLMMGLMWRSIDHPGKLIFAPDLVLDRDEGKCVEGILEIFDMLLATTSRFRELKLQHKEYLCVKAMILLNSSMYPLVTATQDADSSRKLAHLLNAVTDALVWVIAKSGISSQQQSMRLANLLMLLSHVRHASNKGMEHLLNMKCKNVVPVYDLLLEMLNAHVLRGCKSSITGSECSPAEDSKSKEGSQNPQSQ

Q: Which results are given for `COc1ccc2c(c1)c(Cc1ccc(OC(C)CN(C)C)cc1)c(-c1cc(OC)c(OC)c(OC)c1)n2Cc1ccc(OC(C)CN(C)C)cc1` (stereo unspecified)?
A: Activity (MDA-MB-231 [1]): 28.04%; Activity (MDA-MB-231 [2]): 40.83%; Activity (MDA-MB-231 [3]): Active; Activity (4T1): Active; Activity ([4]; filed as activator): Active; IC50 (PC-3): 6.72 µM; Activity [5]: 1.28 mg/mL; IC50 (MDA-MB-231 [6]): 3.88 µM; Activity (MDA-MB-231 [7]): Dose-Dependent Effect; viability at 4 µM (MDA-MB-231 [8]): 53.2%; Activity [9]: Non-Toxic; Activity (MDA-MB-231 [10]): inactive; Activity [11]: 11.82 U/L; Activity [12]: Non-Toxic; Activity [13]: Non-Toxic; Activity [14]: inactive

Q: Which results are given for `CCN(CC)CCOc1ccc(Cc2c(-c3cc(OC)c(OC)c(OC)c3)n(Cc3ccc(OCCN(CC)CC)cc3)c3ccc(OC)cc23)cc1`?
A: Activity (MDA-MB-231 [1]): 4.19%; Activity (MDA-MB-231 [2]): 38.03%; Activity (MDA-MB-231 [3]): Active; Activity (4T1): Active; Activity ([4]; filed as activator): Active; IC50 (PC-3): 8.31 µM; IC50 (MDA-MB-231 [6]): 2.34 µM; Activity (MDA-MB-231 [7]): Dose-Dependent Effect; viability at 4 µM (MDA-MB-231 [8]): 77.9%; Activity (MDA-MB-231 [10]): Active; Activity [13]: Non-Toxic; Activity [14]: inactive

Q: For `COc1ccc2c(c1)c(Cc1ccc(OCCN3CCCCC3)cc1)c(-c1cc(OC)c(OC)c(OC)c1)n2Cc1ccc(OCCN2CCCCC2)cc1`, which Activity (MDA-MB-231 [1]) is on record?
A: 16.02%

Q: What about the Activity (MDA-MB-231 [2]) of the same compound?
A: 29.41%

Q: What about the Activity (MDA-MB-231 [3]) of the same compound?
A: Active

Q: And the Activity (4T1)?
A: Active

Q: What about the Activity [4] of the same compound?
A: inactive

Q: What about the IC50 (PC-3) of the same compound?
A: 7.07 µM

Q: And the IC50 (MDA-MB-231 [6])?
A: 2.42 µM

Q: And the Activity (MDA-MB-231 [7])?
A: Dose-Dependent Effect

Q: And the viability at 4 µM (MDA-MB-231 [8])?
A: 56%

Q: And the Activity (MDA-MB-231 [10])?
A: Active

Q: What about the Activity [13] of the same compound?
A: Non-Toxic

Q: And the Activity [14]?
A: inactive

Q: Which Activity (MDA-MB-231 [1]) does the source give for `COc1ccc2c(c1)c(Cc1ccc(OCCN(C)C)cc1)c(-c1cc(OC)c(OC)c(OC)c1)n2Cc1ccc(OCCN(C)C)cc1` here?
A: 18.17%

Q: And the Activity (MDA-MB-231 [2])?
A: 38.65%

Q: And the Activity (MDA-MB-231 [3])?
A: Active

Q: And the Activity (4T1)?
A: Active

Q: And the Activity ([4]; filed as activator)?
A: Active

Q: What about the IC50 (PC-3) of the same compound?
A: 5.82 µM

Q: What about the Activity [5] of the same compound?
A: 1.48 mg/mL

Q: What about the IC50 (MDA-MB-231 [6]) of the same compound?
A: 3.78 µM

Q: What about the Activity (MDA-MB-231 [7]) of the same compound?
A: Dose-Dependent Effect

Q: And the viability at 4 µM (MDA-MB-231 [8])?
A: 58.3%

Q: And the Activity [9]?
A: Non-Toxic

Q: And the Activity (MDA-MB-231 [10])?
A: inactive

Q: And the Activity [11]?
A: 14.47 U/L

Q: And the Activity [12]?
A: Non-Toxic

Q: And the Activity [13]?
A: Non-Toxic

Q: What about the Activity [14] of the same compound?
A: inactive
